Legend:
MT4 [1] = test: Effective concentration of compound against HIV-1 IIIB strain in MT-4 cells; format: functional, cell-based; settings: Homo sapiens
How it was run: (§1)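 MT4 cells infected with HIV-1 IIIB. Virus-induced cytopathogenic effect scored. EC50 is the concentration protecting 50% of infected cells against cytopathogenicity. Relative potency is expressed against AMD3100.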

[2] = (§2) Concentration of compound causing 50% death of uninfected cells; format: ADME, cell-based; settings: human
How it was run: (§3)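 Uninfected cells of each line (CEM-SS, MT4 or PBMC) exposed to compound; CC50 taken as the concentration causing 50% death of uninfected cells.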

CEM-SS [3] = test: Effective concentration of compound against HIV-1 LAI strain in CEM-SS cells; format: functional, cell-based; settings: Homo sapiens
How it was run: (§4)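 CEM-SS cells infected with HIV-1 LAI. Virus replication followed by reverse transcriptase activity measurement. EC50 is the concentration inhibiting 50% of virus replication. Relative potency is the ratio to AMD3100.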

[4] = as §2; format: cell-based; settings: human, CEM-SS cells (uninfected); how it was run: as §3
PBMC [5] = test: Potency of compound against HIV-1 89.6 strain in PBMC cells relative to AMD3100; format: functional, Homo sapiens
How it was run: (§5)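 PBMC infected with dual-tropic HIV-1 89.6. Virus growth measured by reverse transcriptase activity. EC50 is the concentration protecting 50% of infected cells. Relative potency is expressed against AMD3100.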

GHOST CCR5 = test: Inhibitory concentration of compound against HIV-1 Ba1 strain in GHOST CCR5 cell line; format: functional, cell-based; settings: Homo sapiens
How it was run: (§6)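 GHOST osteosarcoma cells express CD4, CXCR4 or CCR5 plus an HIV-2 LTR-GFP reporter, grown in Dulbecco medium with 10% FCS. Seeded at 2.5 10⁵ per well; 24 h later pretreated with compound for 1 h at 37 °C. Infected with HIV-1 Lai (CXCR4) or Bal (CCR5), 2 h adsorption, washed, cultured 48 h with drug. GFP+ cells counted by flow cytometry; IC50 from median-effect plot.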

MT4 [6] = test: Potency of compound against HIV-1 IIIB strain in MT-4 cells relative to AMD3100; format: functional, Homo sapiens; how it was run: as §1
GHOST CXCR4 [7] = test: Inhibitory concentration of compound against HIV-1 LAI strain in GHOST CXCR4 cell line; format: functional, cell-based; settings: Homo sapiens; how it was run: as §6
GHOST CXCR4 [8] = test: Potency of compound against HIV-1 LAI strain in GHOST CXCR4 cell line relative to AMD3100; format: functional, Homo sapiens; how it was run: as §6
PBMC [9] = test: Effective concentration of compound against HIV-1 89.6 strain in PBMC cells; format: functional, cell-based; settings: Homo sapiens; how it was run: as §5
CEM-SS [10] = test: Potency of compound against HIV-1 LAI strain in CEM-SS cells relative to AMD3100; format: functional, Homo sapiens; how it was run: as §4

Row | EC50 (CEM-SS [3]) | IC50 (GHOST CCR5) | IC50 (GHOST CXCR4 [7]) | Structure (SMILES) | EC50 (MT4 [1]) | CC50 ([2]; MT4 cells (uninfected)) | CC50 [4] | Relative potency (PBMC [5]) | Relative potency (MT4 [6]) | Relative potency (GHOST CXCR4 [8]) | CC50 ([2]; PBMC (uninfected)) | EC50 (PBMC [9]) | Relative potency (CEM-SS [10])
1 | 10000 nM | – | – | CCCCCCCCCCCCCC(=O)N[C@@H](CO[C@@H]1O[C@@H](CO)[C@H](O)[C@H](O)[C@@H]1O)C(=O)O | > 100000 nM | > 100000 nM | > 100000 nM | – | – | – | – | – | –
2 | 6000 nM | > 10000 nM | 21 nM | CCCCCCCCCCCCCC(=O)N[C@@H](CCCCNC(=O)CCCCN1CCCNCCN(Cc2ccc(CN3CCCNCCNCCCNCC3)cc2)CCCNCC1)C(=O)N[C@@H](CO[C@@H]1O[C@@H](CO)[C@H](O)[C@H](O)[C@@H]1O)C(=O)O | 2900 nM | > 100000 nM | > 100000 nM | ~65 | ~45 | ~20 | > 10000 nM | 250 nM | ~50
3 | 910 nM | > 50000 nM | 7.1 nM | CCOC(=O)CCCCN1CCCN(Cc2ccc(CN3CCCNCCNCCCNCC3)cc2)CCNCCCNCC1 | 690 nM | > 100000 nM | > 100000 nM | ~7 | ~10 | ~7 | > 100000 nM | 25 nM | ~7
4 | 5200 nM | > 50000 nM | 86 nM | CCCCCCCCCCCCCC(=O)N[C@@H](CCCCNC(=O)CCCCN1CCCN(Cc2ccc(CN3CCCNCCNCCCNCC3)cc2)CCNCCCNCC1)C(=O)N[C@@H](CO[C@@H]1O[C@@H](CO)[C@H](O)[C@H](O)[C@@H]1O)C(=O)O | 2800 nM | > 50000 nM | > 50000 nM | ~125 | ~45 | ~90 | > 28000 nM | 470 nM | ~40
5 | 127 nM | > 5000 nM | 0.95 nM | c1cc(CN2CCCNCCNCCCNCC2)ccc1CN1CCCNCCNCCCNCC1 [PLERIXAFOR] | 65 nM | > 10000 nM | > 10000 nM | – | – | – | > 10000 nM | 3.8 nM | –

Row | Structure (SMILES) | EC50 (CEM-SS [3]) | IC50 (GHOST CCR5) | IC50 (GHOST CXCR4 [7]) | EC50 (MT4 [1]) | CC50 ([2]; MT4 cells (uninfected)) | CC50 [4] | Relative potency (PBMC [5]) | Relative potency (MT4 [6]) | Relative potency (GHOST CXCR4 [8]) | CC50 ([2]; PBMC (uninfected)) | EC50 (PBMC [9]) | Relative potency (CEM-SS [10])
6 | Cc1cn([C@H]2C[C@H](N=[N+]=[N-])[C@@H](CO)O2)c(=O)[nH]c1=O [ZIDOVUDINE] | 6.3 nM | – | – | 9.9 nM | – | – | – | – | – | – | 24 nM | –

From ChEMBL document CHEMBL1147405, “New bicyclam-GalCer analogue conjugates: synthesis and in vitro anti-HIV activity” (Bioorg Med Chem Lett, 2004)
